In ChEMBL document CHEMBL1145402, “Discovery of potent and muscle selective androgen receptor modulators through scaffold modifications” (J Med Chem, 2007):
≈ marks a conversion by molar mass, not a printed value.

What was measured:
Androgen receptor [1] = target: T1, Androgen receptor (Homo sapiens, UniProt P10275); assay: Agonist activity at androgen receptor expressed in C2C12 mouse cells by luciferase reporter transactivation assay; format: functional, cell-based
T1 sequence (P10275 whole entry): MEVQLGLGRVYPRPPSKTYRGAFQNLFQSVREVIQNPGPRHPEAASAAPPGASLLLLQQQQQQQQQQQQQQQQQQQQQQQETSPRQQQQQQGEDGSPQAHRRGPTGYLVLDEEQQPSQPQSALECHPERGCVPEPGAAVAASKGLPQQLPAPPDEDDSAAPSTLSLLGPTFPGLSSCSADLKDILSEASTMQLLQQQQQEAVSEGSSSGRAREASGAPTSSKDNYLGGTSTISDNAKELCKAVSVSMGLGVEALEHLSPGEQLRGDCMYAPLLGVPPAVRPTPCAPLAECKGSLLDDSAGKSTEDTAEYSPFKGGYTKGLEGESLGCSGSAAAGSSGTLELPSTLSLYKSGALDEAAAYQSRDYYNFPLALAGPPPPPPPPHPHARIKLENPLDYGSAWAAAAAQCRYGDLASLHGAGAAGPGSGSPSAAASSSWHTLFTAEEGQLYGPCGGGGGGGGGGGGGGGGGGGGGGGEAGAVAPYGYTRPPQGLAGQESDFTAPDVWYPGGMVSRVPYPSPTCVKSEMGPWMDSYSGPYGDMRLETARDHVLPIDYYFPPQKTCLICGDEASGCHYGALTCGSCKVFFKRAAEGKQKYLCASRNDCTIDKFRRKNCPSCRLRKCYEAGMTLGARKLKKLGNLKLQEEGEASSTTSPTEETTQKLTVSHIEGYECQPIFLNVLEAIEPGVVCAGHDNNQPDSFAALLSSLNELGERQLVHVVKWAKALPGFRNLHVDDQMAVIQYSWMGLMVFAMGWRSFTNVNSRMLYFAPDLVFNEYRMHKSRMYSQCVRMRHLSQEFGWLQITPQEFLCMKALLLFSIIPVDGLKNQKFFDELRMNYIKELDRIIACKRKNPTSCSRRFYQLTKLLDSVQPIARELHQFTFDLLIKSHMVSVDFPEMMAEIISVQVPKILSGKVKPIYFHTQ

Androgen receptor [2] = target: T1, Androgen receptor; assay: Displacement of [3H]DHT from androgen receptor expressed in MDA-MB-453 cells; format: cell-based
Rattus norvegicus [3] = assay: Stimulation of levator ani muscle weight in Sprague-Dawley rat at 1 mg/kg, po after 14 days; format: functional
In short: (§1)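 Mature male rats were castrated two weeks before treatment. Compound was given […] once daily for two weeks, then levator ani muscle and ventral prostate were weighed. Weights are expressed as percent of a sham-operated, vehicle-treated intact control group, ±SEM.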

Rattus norvegicus [4] = assay: Stimulation of ventral prostate tissue weight in Sprague-Dawley rat at 1 mg/kg, po after 14 days; format: functional, Prostate gland; in short: as §1
[5] = (§2) Cmax in Sprague-Dawley rat at 10 mg/kg, po; format: ADME, organism-based; parameters: dose 10 mg/kg, route oral; settings: in vivo
[6] = AUC(0-4h) in Sprague-Dawley rat at 10 mg/kg; format: ADME, organism-based; parameters: time < 5 hr, dose 10 mg/kg; settings: plasma
[7] = Aqueous solubility of the compound; format: physicochemical
Rattus norvegicus [8] = assay: Stimulation of levator ani muscle weight in Sprague-Dawley rat at 0.01 mg/kg, po after 14 days; format: functional
Rattus norvegicus [9] = assay: Stimulation of ventral prostate tissue weight in Sprague-Dawley rat at 0.01 mg/kg, po after 14 days; format: functional, Prostate gland
Rattus norvegicus [10] = assay: Stimulation of levator ani muscle weight in Sprague-Dawley rat at 3 mg/kg, po after 14 days; format: functional; in short: as §1
Rattus norvegicus [11] = assay: Stimulation of ventral prostate tissue weight in Sprague-Dawley rat at 3 mg/kg, po after 14 days; format: functional, Prostate gland; in short: as §1
[12] = Half life in Sprague-Dawley rat at 10 mg/kg, po and 5 mg/kg, iv; format: ADME, organism-based; settings: in vivo
In short: (§3)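 Rat pharmacokinetics used 5 mg/kg i.v. and 10 mg/kg p.o. dosing. Oral bioavailability (F%), half-life, oral Tmax and total body clearance were derived from plasma concentrations.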

[13] = Bioavailability in Sprague-Dawley rat at 10 mg/kg, po; format: ADME, organism-based; settings: in vivo; in short: as §3
[14] = as §2; format: ADME, organism-based; parameters: dose 10 mg/kg, route oral; settings: in vivo; remark: listed apart in the source
[15] = Tmax in Sprague-Dawley rat at 10 mg/kg, po; format: ADME, organism-based; parameters: dose 10 mg/kg, route oral; settings: in vivo; in short: as §3
[16] = Clearance in Sprague-Dawley rat at 10 mg/kg, po and 5 mg/kg, iv; format: ADME, organism-based; settings: in vivo; in short: as §3
[17] = Binding affinity to progesterone receptor; parameters: species or system Homo sapiens
Estrogen receptor = Estrogen receptor (Homo sapiens, UniProt P03372); assay: Binding affinity to ERalpha
Glucocorticoid receptor = target: T2, Glucocorticoid receptor (Homo sapiens, UniProt P04150); assay: Binding affinity to glucocorticoid receptor
T2 sequence (P04150 whole entry): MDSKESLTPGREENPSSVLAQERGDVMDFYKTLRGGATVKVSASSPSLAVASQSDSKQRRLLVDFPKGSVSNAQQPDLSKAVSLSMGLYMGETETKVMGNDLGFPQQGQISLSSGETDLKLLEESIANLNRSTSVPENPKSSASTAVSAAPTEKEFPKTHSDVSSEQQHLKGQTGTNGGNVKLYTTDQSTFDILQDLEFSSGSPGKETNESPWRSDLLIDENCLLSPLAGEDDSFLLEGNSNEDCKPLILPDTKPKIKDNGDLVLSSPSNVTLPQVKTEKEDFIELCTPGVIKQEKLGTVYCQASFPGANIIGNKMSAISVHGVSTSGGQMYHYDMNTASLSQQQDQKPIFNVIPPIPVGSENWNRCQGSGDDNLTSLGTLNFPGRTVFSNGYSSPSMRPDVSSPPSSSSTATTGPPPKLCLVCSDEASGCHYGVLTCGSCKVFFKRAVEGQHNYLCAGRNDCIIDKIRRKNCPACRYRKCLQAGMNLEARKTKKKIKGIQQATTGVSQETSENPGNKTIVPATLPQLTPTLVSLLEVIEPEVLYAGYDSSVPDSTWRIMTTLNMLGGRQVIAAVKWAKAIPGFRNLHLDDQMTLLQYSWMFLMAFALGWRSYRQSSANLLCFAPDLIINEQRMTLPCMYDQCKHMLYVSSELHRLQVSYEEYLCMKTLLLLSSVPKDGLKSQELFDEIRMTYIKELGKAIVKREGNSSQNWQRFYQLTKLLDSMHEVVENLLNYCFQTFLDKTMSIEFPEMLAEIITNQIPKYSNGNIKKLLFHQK

[18] = target: T3, Sex hormone-binding globulin (Homo sapiens, UniProt P04278); assay: Binding affinity to SHBG
T3 sequence (P04278 whole entry): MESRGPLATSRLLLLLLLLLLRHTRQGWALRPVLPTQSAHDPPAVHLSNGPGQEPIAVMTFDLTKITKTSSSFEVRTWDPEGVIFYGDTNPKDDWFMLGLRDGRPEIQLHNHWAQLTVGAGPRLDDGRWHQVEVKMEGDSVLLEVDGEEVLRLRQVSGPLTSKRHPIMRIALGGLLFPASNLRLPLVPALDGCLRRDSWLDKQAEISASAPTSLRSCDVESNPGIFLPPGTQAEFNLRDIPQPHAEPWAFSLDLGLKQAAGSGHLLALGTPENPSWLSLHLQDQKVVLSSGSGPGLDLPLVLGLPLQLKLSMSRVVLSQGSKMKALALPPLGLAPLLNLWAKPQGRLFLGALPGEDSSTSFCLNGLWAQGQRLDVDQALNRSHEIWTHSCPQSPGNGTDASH

Aromatase = target: T4, Aromatase (Homo sapiens, UniProt P11511); assay: Inhibition of aromatase
T4 sequence (P11511 whole entry): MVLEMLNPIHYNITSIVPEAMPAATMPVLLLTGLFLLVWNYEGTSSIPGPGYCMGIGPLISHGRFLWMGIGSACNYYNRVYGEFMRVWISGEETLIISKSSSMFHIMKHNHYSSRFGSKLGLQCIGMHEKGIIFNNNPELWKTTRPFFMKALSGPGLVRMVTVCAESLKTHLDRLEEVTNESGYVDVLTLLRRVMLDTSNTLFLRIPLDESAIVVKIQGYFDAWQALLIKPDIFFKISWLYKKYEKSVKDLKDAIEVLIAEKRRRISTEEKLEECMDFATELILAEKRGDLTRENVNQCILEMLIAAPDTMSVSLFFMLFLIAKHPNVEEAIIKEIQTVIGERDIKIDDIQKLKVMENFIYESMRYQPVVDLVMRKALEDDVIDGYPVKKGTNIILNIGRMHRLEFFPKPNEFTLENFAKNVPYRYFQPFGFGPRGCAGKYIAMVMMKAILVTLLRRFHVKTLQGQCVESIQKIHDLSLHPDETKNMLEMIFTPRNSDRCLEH

[19] = Toxicity against human hepatocyte; format: cell-based; settings: hepatocytes
Cytochrome P450 2C19 = Cytochrome P450 2C19 (Homo sapiens, UniProt P33261); assay: Inhibition of CYP2C19; format: ADME
Cytochrome P450 1A2 = target: T5, Cytochrome P450 1A2 (Homo sapiens, UniProt P05177); assay: Inhibition of CYP1A2; format: ADME
T5 sequence (P05177 whole entry): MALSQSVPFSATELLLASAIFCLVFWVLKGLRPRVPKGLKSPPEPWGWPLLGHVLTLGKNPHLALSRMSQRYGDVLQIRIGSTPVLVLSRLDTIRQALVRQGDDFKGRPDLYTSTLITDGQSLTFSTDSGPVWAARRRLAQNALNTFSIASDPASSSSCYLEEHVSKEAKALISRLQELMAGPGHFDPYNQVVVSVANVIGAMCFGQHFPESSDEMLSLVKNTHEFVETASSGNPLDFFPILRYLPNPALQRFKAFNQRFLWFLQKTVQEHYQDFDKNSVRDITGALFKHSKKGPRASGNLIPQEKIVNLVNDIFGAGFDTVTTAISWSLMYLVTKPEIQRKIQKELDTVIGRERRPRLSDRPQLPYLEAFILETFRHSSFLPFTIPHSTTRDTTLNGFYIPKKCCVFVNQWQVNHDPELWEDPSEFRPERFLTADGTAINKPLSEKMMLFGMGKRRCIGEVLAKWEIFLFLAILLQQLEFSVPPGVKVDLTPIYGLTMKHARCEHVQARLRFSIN

Cytochrome P450 2C9 = Cytochrome P450 2C9 (Homo sapiens, UniProt P11712); assay: Inhibition of CYP2C9; format: ADME
Cytochrome P450 2D6 = Cytochrome P450 2D6 (Homo sapiens, UniProt P10635); assay: Inhibition of CYP2D6; format: ADME
Cytochrome P450 3A4 = Cytochrome P450 3A4 (Homo sapiens, UniProt P08684); assay: Inhibition of CYP3A4; format: ADME
hERG = hERG (Homo sapiens, UniProt Q12809); assay: Inhibition of hERG at 30 uM by patch clamp method; format: toxicity
hERG, sequence (Q12809 whole entry): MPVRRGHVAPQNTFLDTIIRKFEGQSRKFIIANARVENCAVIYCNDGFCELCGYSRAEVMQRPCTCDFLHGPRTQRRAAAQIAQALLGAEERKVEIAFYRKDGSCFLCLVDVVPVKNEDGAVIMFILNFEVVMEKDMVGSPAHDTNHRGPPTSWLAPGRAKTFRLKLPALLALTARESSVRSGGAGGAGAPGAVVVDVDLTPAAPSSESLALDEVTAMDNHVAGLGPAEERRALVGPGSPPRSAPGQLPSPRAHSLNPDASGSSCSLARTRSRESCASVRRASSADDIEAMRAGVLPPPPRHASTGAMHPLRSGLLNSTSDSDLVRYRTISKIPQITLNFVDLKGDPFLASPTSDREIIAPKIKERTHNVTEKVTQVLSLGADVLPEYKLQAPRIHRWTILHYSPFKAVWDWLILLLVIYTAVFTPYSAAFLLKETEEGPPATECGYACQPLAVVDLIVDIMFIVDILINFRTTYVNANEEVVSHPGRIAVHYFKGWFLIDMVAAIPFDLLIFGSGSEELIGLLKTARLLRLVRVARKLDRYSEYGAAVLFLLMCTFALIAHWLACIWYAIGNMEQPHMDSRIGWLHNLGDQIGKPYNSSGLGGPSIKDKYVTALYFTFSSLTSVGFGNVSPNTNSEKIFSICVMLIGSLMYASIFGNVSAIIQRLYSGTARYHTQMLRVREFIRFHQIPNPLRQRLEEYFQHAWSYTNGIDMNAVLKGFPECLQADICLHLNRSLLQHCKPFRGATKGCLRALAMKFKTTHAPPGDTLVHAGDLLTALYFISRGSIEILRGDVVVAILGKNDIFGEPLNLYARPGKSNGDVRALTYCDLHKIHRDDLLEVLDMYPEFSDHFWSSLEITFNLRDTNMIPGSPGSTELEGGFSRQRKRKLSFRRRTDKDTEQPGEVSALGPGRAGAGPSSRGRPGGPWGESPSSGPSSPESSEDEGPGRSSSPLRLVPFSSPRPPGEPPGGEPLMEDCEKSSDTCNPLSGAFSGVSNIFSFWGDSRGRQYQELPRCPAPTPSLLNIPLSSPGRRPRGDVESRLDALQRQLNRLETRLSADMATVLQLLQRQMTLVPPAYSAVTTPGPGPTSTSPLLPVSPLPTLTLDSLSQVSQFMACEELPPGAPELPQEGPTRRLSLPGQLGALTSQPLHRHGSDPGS

Cytochrome P450 3A4, sequence (P08684 whole entry): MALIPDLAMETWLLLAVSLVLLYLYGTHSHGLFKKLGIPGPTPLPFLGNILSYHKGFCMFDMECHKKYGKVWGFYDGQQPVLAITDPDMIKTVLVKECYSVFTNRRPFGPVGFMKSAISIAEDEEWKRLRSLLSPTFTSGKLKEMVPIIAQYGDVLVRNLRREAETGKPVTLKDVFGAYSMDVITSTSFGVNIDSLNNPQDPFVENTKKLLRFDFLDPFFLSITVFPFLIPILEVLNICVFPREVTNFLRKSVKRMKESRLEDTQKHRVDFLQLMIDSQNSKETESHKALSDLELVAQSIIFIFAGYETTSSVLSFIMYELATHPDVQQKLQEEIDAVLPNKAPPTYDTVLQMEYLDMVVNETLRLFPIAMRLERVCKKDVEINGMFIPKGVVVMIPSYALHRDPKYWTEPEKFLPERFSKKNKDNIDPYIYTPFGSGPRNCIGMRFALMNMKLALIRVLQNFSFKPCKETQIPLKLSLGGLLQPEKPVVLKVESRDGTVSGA
Estrogen receptor, sequence (P03372 whole entry, looked up): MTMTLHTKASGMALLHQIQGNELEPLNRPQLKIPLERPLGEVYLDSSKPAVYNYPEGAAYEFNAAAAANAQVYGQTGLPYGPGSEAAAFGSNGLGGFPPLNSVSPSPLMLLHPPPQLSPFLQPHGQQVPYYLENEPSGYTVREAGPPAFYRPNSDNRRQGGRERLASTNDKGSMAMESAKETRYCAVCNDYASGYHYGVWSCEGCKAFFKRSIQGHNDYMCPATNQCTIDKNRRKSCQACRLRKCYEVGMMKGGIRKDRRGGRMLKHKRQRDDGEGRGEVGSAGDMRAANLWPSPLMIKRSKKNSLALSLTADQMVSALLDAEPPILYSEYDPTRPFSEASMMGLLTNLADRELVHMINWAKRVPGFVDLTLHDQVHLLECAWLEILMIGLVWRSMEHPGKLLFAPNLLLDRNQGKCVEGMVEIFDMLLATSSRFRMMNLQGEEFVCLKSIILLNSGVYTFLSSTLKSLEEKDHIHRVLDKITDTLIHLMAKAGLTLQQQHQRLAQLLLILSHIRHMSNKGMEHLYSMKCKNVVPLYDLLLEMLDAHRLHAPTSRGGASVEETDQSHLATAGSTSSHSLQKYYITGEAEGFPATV
Cytochrome P450 2C9, sequence (P11712 whole entry): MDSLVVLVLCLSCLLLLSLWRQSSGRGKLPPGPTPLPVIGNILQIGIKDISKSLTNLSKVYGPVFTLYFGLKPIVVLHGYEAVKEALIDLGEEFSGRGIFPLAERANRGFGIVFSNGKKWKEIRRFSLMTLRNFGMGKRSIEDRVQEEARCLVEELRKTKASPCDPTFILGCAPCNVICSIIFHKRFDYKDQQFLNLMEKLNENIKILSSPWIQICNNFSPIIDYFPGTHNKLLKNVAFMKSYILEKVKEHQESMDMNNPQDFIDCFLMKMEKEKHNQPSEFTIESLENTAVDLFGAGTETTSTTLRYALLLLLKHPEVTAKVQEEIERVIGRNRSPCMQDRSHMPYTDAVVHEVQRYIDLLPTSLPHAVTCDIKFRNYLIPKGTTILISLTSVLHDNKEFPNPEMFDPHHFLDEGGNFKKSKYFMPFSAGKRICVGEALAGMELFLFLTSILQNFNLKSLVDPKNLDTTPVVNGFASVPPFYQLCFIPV
Cytochrome P450 2C19, sequence (P33261 whole entry): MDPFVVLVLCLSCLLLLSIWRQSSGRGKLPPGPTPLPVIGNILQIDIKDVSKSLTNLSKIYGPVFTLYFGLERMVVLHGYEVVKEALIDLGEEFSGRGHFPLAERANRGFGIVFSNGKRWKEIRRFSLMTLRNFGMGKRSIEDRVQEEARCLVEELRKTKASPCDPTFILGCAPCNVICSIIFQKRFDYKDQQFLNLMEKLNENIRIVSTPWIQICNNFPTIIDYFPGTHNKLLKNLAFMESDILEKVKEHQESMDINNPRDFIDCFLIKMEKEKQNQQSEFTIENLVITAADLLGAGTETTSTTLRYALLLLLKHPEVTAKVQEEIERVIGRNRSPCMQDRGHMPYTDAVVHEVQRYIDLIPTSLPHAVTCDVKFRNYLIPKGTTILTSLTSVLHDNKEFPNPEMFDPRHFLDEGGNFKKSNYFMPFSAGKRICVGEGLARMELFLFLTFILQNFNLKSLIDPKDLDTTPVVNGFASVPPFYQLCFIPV
Cytochrome P450 2D6, sequence (P10635 whole entry): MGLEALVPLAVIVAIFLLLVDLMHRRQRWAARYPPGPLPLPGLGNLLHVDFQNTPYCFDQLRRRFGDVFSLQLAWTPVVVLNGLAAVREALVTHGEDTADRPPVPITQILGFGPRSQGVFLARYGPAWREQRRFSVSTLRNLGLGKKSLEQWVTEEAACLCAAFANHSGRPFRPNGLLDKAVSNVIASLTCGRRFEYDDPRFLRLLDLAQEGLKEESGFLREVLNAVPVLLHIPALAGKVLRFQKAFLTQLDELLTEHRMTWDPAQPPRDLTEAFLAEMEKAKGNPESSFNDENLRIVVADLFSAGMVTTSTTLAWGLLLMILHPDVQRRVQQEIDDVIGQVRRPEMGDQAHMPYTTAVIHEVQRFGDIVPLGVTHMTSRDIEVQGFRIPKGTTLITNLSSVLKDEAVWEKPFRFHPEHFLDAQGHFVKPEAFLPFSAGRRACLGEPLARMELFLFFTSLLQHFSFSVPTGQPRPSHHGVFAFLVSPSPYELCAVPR

SMILES | EC50 (Androgen receptor [1]) [nM] | Ki (Androgen receptor [2]) [nM] | Activity (Rattus norvegicus [3]) [%] | Activity (Rattus norvegicus [4]) [%] | Cmax [5] [nM] | AUC(0-t) at 5 h [6] [µM·h] | solubility [7] [µg/mL] | further results
CC[C@H]1[C@@H]2[C@H](O)CCN2C(=O)N1c1ccc(C#N)c(Cl)c1C | 2.6 | 0.7 | – | – | – | – | – | –
Cc1c(N2C(=O)N3CC[C@@H](O)[C@H]3[C@@H]2C(F)(F)F)ccc(C#N)c1Cl | 2.9 | 1 | 40 | 3 | 819 | 1.18 | – | –
Cc1c(N2C(=O)N3CC[C@@H](O)[C@H]3[C@H]2C(F)(F)F)ccc(C#N)c1Cl | 2.1 | 2.2 | 30 | 1 | 245 | 0.63 | 1140 (≈ 3170 µM) | –
Cc1c(N2C(=O)[C@@H]3[C@H](O)CCN3C2=O)ccc(C#N)c1Cl | – | – | – | – | 6900 | 8.8 | – | Activity (Rattus norvegicus [8]): 59%; Activity (Rattus norvegicus [9]): 3%
Cc1c(N2C[C@@H]3[C@H](O)CCN3C2=O)ccc(C#N)c1Cl | 15 | 2 | 66 | 14 | 3970 | 6.38 | 245 (≈ 840 µM) | –
Cc1c(N2C(=O)N3CC[C@H](O)[C@H]3[C@@H]2C)ccc(C#N)c1Cl | – | – | – | – | 1620 | 2.89 | 613 (≈ 2000 µM) | Activity (Rattus norvegicus [10]): 44%; Activity (Rattus norvegicus [11]): 4%
CC[C@H]1[C@@H]2[C@@H](O)CCN2C(=O)N1c1ccc(C#N)c(Cl)c1C | 1.8 | 0.9 | 101 | 24 | 3100 | 6.08 | 242 (≈ 757 µM) | half-life [12]: 5.5 h; bioavailability [13]: 65%; Cmax [14]: 2100 nM; Tmax [15]: 0.8 h; clearance [16]: 58 mL/min/kg; Ki [17]: > 10000 nM; Ki (Estrogen receptor): > 10000 nM; Ki (Glucocorticoid receptor): > 10000 nM; Ki [18]: > 100000 nM; IC50 (Aromatase): > 100000 nM; IC50 [19]: > 200000 nM; IC50 (Cytochrome P450 2C19): 7600 nM; IC50 (Cytochrome P450 1A2): > 40000 nM; IC50 (Cytochrome P450 2C9): > 40000 nM; IC50 (Cytochrome P450 2D6): > 40000 nM; IC50 (Cytochrome P450 3A4): > 40000 nM; inhibition at 30 µM (hERG): 6%
